Test results published in ChEMBL document CHEMBL1146489, “Aspochalasins I, J, and K: three new cytotoxic cytochalasans of Aspergillus flavipes from the rhizosphere of Ericameria laricifolia of the Sonoran Desert” (J Nat Prod, 2004).

Assays:
Format in all cases: functional, cell-based
[1] = test system: MCF7; assay: Cytotoxicity against human MCF7 cells after 48 hrs by MTT assay; conditions: MCF7, 48 h
In short: (§1)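 Human tumour cells (NCI-H460 lung, MCF-7 breast, SF-268 glioma) exposed to compounds for 48 h in RPMI 1640 with 10% fetal bovine serum; viability read by tetrazolium-based colorimetric MTT assay.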

[2] = test system: SF-268; assay: Cytotoxicity against human SF268 cells after 48 hrs by MTT assay; conditions: SF-268, 48 h; in short: as §1
[3] = test system: NCI-H460; assay: Cytotoxicity against human NCI-H460 cells after 48 hrs by MTT assay; conditions: NCI-H460, 48 h; in short: as §1

CC1=C[C@@H]2/C=C(\C)CCCC(O)/C=C/C(=O)[C@]23C(=O)N[C@@H](CC(C)C)[C@@H]3[C@@H]1C (stereo partly drawn)
IC50 [1]: 5 µM | IC50 [2]: 9.5 µM | IC50 [3]: 3.5 µM

CC1=C[C@@H]2/C=C(\C)CC[C@H](O)[C@@H](O)/C=C/C(=O)[C@]23C(=O)N[C@@H](CC(C)C)[C@@H]3[C@@H]1C [ASPOCHALASIN C]
IC50 [1]: 7.7 µM | IC50 [2]: 3.9 µM | IC50 [3]: 5 µM

CC1=C[C@@H]2/C=C(\C)CC[C@H](O)[C@H](O)/C=C/C(=O)[C@]23C(=O)N[C@@H](CC(C)C)[C@@H]3[C@@H]1C [ASPOCHALASIN D]
IC50 [1]: 5.3 µM | IC50 [2]: 5 µM | IC50 [3]: 3.4 µM

CC1=C[C@@H]2/C=C(\C)CC[C@H](O)[C@H](O)[C@@H](O)CC(=O)[C@]23C(=O)N[C@@H](CC(C)C)[C@@H]3[C@@H]1C [ASPOCHALASIN E]
IC50 [1]: 30.4 µM | IC50 [2]: 52.6 µM | IC50 [3]: 31.5 µM

CC1=C[C@@H]2/C=C(\C)CC[C@H](O)[C@H](O)/C=C/C(=O)O[C@]23C(=O)N[C@@H](CC(C)C)[C@@H]3[C@@H]1C [ASPOCHALASIN I]
IC50 [1]: 33.4 µM | IC50 [2]: 19.9 µM | IC50 [3]: 22.1 µM

CC1=C[C@@H]2/C=C(\C)CCC[C@H](O)/C=C/C(=O)O[C@]23C(=O)N[C@@H](CC(C)C)[C@@H]3[C@@H]1C [ASPOCHALASIN J]
IC50 [1]: 14.9 µM | IC50 [2]: 13.4 µM | IC50 [3]: 55.2 µM

CO[C@H]1[C@@H](O)CC/C(C)=C/[C@H]2C=C(C)[C@@H](C)[C@H]3[C@H](CC(C)C)NC(=O)[C@]32C(=O)C[C@@H]1O [ASPOCHALASIN K]
IC50 [1]: 13.1 µM | IC50 [2]: 19.9 µM | IC50 [3]: 14.3 µM

CC(=O)O[C@H]1C(=O)[C@@]2(C)[C@H]([C@H](OC(=O)c3ccccc3)[C@]3(O)C[C@H](OC(=O)[C@H](O)[C@@H](NC(=O)c4ccccc4)c4ccccc4)C(C)=C1C3(C)C)[C@]1(OC(C)=O)CO[C@@H]1C[C@@H]2O [PACLITAXEL]
IC50 [2]: 0.0217 µM | IC50 [3]: 0.0095 µM
